Results from ChEMBL document CHEMBL4308828, “Fragment Based Optimization of Metabotropic Glutamate Receptor 2 (mGluR2) Positive Allosteric Modulators in the Absence of Structural Information” (J Med Chem, 2018).

Tests used:
[1] = Intrinsic clearance in NMRI mouse liver microsomes at 2.5 uM; assay type: ADME, Microsome
Method in brief: (§1)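 Liver microsomes (0.5 mg/mL) of human, Wistar rat or NMRI mouse; compound 2.5 μM initial, incubated for various times. Intrinsic clearance (mL/min·g liver) taken as rate of compound consumption under first-order conditions, Clint = Vmax/KM or V/S when S ≪ KM.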

[2] = Intrinsic clearance in Wistar rat liver microsomes at 2.5 uM; assay type: ADME, Microsome; method in brief: as §1
[3] = molecular target: Metabotropic glutamate receptor 2 (Homo sapiens, UniProt Q14416); assay: Positive allosteric modulation of human mGluR2 expressed in human Chem1 cells assessed as increase in glutamate-induced intracellular calcium influx preincubated for 30 mins followed by glutamate addition by calcium-5 dye based fluorometric assay; assay type: functional, cell-based
Method in brief: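 Chem-1 cells stably expressing human mGlu2, 30000 cells/well, overnight at 37 °C. Loaded with Calcium 5 dye (30 min, 37 °C) in buffer with GPT/pyruvate, washed, then compound or vehicle 30 min at 37 °C. Glutamate at EC5-EC20 added after 20 s baseline; fluorescence 485/525 nm read 40 s. ΔF/F from multiple wells; sigmoid fits give EC50, three independent experiments. Final DMSO 1%.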

[4] = Intrinsic clearance in human liver microsomes at 2.5 uM; assay type: ADME, Microsome; method in brief: as §1

Sequence of Metabotropic glutamate receptor 2 (Q14416 whole entry): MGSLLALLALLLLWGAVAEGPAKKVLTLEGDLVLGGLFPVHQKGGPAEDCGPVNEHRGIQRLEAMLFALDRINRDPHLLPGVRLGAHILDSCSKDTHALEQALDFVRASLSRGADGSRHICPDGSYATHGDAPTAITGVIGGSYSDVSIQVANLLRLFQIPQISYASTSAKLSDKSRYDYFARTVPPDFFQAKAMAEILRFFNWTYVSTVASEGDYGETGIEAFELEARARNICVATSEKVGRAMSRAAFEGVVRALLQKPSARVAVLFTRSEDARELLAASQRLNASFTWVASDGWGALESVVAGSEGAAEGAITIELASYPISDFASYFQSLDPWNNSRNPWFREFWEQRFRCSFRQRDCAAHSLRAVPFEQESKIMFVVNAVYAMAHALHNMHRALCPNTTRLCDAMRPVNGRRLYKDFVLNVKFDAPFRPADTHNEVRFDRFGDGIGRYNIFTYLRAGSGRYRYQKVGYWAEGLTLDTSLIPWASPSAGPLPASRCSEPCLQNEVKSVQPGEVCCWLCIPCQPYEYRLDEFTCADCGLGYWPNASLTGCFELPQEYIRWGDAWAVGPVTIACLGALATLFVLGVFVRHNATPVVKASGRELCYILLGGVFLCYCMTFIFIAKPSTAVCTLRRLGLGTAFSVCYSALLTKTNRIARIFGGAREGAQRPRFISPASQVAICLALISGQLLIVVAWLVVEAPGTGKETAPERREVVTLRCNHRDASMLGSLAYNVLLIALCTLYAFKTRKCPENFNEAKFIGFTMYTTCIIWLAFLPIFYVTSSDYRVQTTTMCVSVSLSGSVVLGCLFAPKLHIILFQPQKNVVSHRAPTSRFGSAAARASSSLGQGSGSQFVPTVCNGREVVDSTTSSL

Intrinsic clearance [1] [mL/min/g] | Intrinsic clearance [2] [mL/min/g] | EC50 [3] [nM] | Intrinsic clearance [4] [mL/min/g] | SMILES
2.2 | 0.6 | 27 | 0.1 | Fc1cc(Cl)ccc1-c1ccc(Cn2nnc3c(F)cccc32)cn1
1.3 | 1.4 | 79 | 0.6 | Clc1ccc(-c2ccc(Cn3nnc4ccccc43)cc2)c(Cl)c1
1.6 | 0.1 | 33 | 0.05 | N#Cc1cccc2c1nnn2Cc1ccc(-c2ccc(Cl)cc2F)nc1
2.6 | 2.2 | 14 | 0.4 | Brc1ccc(Cn2nnc3c(Br)cccc32)cc1
0.1 | 0.2 | 13 | 0.04 | Fc1cc(Cl)ccc1-c1ccc(Cn2nnc3c(C(F)(F)F)cccc32)cn1
1 | 1.2 | 3000 | 7.9 | c1ccc(Cn2nnc3ccccc32)cc1
2.2 | 3.1 | 18 | 0.4 | Fc1cc(Cn2nnc3c(Br)cccc32)ccc1Cl
1.3 | 3.8 | 23 | 0.5 | Fc1cc(Cl)ccc1Cn1nnc2c(Br)cccc21
1.1 | 1.3 | 28 | 0.4 | Fc1cc(Cl)ccc1-c1ccc(Cn2nnc3ccccc32)cc1
– | – | 600 | – | Fc1ccccc1-c1ccc(Cn2nnc3ccccc32)cn1

Continued, compound first:

SMILES | Intrinsic clearance [1] [mL/min/g] | Intrinsic clearance [2] [mL/min/g] | EC50 [3] [nM] | Intrinsic clearance [4] [mL/min/g]
Brc1cccc2c1nnn2Cc1ccccc1 | 2.3 | 2 | 80 | 4.7
Brc1cccc2c1nnn2CC1CCC1 | 11.4 | 12 | 20 | 8.7
Clc1cccc2c1nnn2CC1CC1 | 5.7 | 0.5 | 90 | 4.2
CC(C)Cn1nnc2c(Br)cccc21 | 3.5 | 4 | 140 | 4.2
CCCCn1nnc2c(Br)cccc21 | 8.3 | 4.4 | 60 | 9.5
Brc1ccc(Cn2nnc3c(Br)cccc32)cn1 | – | – | 210 | –
COc1cccc2c1nnn2CC1CC1 | 8.3 | 0.8 | 400 | 1.8
N#Cc1cccc2c1nnn2CC1CC1 | – | – | 620 | –
Fc1cccc2c1nnn2CC1CC1 | – | – | 1070 | –
Fc1cccc(Cn2nnc3c(Br)cccc32)c1 | 1.3 | 1.6 | 18 | 1.8
Brc1cccc2c1nnn2CC1CC1 | 7.7 | 0.6 | 70 | 1.3
Fc1ccccc1Cn1nnc2c(Br)cccc21 | 1.7 | 1.8 | 64 | 0.2
COc1cc(Br)c2nnn(CC3CC3)c2c1 | – | – | 730 | –
CCn1nnc2c(Br)cccc21 | – | – | 2240 | –
Clc1ccc(Cn2nnc3c(Br)cccc32)cn1 | – | – | 290 | –
Cn1nnc2c(Br)cccc21 | – | – | > 5000 | –
